Test results: ChEMBL document CHEMBL1122866, “3-Phenyl-1-indanamines. Potential antidepressant activity and potent inhibition of dopamine, norepinephrine, and serotonin uptake” (J Med Chem, 1985)
Several values for one entry are separate records, joined by “and”; a condition that tells them apart may be missing. Equal entries are not always repeated.

Species: Mus musculus
Assay: Antagonistic activity against 5-HTP induced potentiation in mice
Assay type: functional
Method in brief: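 Mice dosed intraperitoneally; the result is reported as the ED50 in μmol/kg with a range in parentheses. Test compounds are racemates of >95% isomeric purity by TLC.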

Row | SMILES | ED50
1 | CN(C)C1CC(c2ccc(Cl)c(Cl)c2)c2ccccc21 (centres undefined) | 5 µmol/kg and 10 µmol/kg
2 | CN(C)C1CC(c2ccc(F)c(F)c2)c2ccccc21 (centres undefined) | 73 µmol/kg and 42 µmol/kg
3 | CN(C)C1CC(c2ccc(F)cc2)c2ccc(F)cc21 (centres undefined) | > 29 µmol/kg and 21 µmol/kg
4 | CN1Cc2c(N)cccc2C(c2ccccc2)C1 (centres undefined) | > 56 µmol/kg
5 | CNC1CC(c2ccc(Cl)cc2)c2ccccc21 (centres undefined) | 34 µmol/kg and 22 µmol/kg
6 | Clc1ccc(C2CC(NCCc3ccccc3)c3ccccc32)cc1Cl (centres undefined) | > 85 µmol/kg and 142 µmol/kg
7 | CN1CCN(C2CC(c3ccc(Cl)c(Cl)c3)c3ccccc32)CC1 (single isomer, unassigned; (+)-101) | > 91 µmol/kg
8 | CN1CCN(C2CC(c3ccc(Cl)c(Cl)c3)c3ccccc32)CC1 (single isomer, unassigned; (+)-102) | > 89 µmol/kg
9 | CN1CCN(C2CC(c3ccc(Cl)c(Cl)c3)c3ccccc32)CC1 (single isomer, unassigned; (-)) | > 92 µmol/kg
10 | CN(C)C1CC(c2ccccc2)c2ccccc21 (stereo in doubt; 31) | > 35 µmol/kg
11 | CNC1CC(c2ccc(F)cc2)c2ccccc21 (stereo in doubt; 32) | > 144 µmol/kg
12 | CN(C)C1CC(c2ccc(F)cc2)c2ccccc21 (stereo in doubt; 33) | 45 µmol/kg
13 | CN(C)C1CC(c2ccc(Cl)cc2)c2ccccc21 (stereo in doubt; 35) | 48 µmol/kg
14 | CNC1CC(c2ccc(Br)cc2)c2ccccc21 (stereo in doubt; 36) | 8.8 µmol/kg
15 | CN(C)C1CC(c2ccc(Br)cc2)c2ccccc21 (stereo in doubt; 37) | 8.4 µmol/kg
16 | CNC1CC(c2cccc(Cl)c2)c2ccccc21 (stereo in doubt; 39) | 92 µmol/kg
17 | CN(C)C1CC(c2cccc(Cl)c2)c2ccccc21 (stereo in doubt; 40) | 43 µmol/kg
18 | CNC1CC(c2ccc(F)c(F)c2)c2ccccc21 (stereo in doubt; 41) | 22 µmol/kg
19 | CNC1CC(c2ccc(F)c(Cl)c2)c2ccccc21 (stereo in doubt; 43) | 47 µmol/kg
20 | CN(C)C1CC(c2ccc(F)c(Cl)c2)c2ccccc21 (stereo in doubt; 44) | 37 µmol/kg

Row | SMILES | ED50
21 | CNC1CC(c2ccc(Cl)cc2Cl)c2ccccc21 (stereo in doubt; 48) | 67 µmol/kg
22 | CN(C)C1CC(c2ccc(Cl)cc2Cl)c2ccccc21 (stereo in doubt; 49) | 19 µmol/kg
23 | CNC1CC(c2ccc(Cl)c(Cl)c2)c2ccc(F)cc21 (stereo in doubt; 50) | 27 µmol/kg
24 | CN(C)C1CC(c2ccc(Cl)c(Cl)c2)c2ccc(F)cc21 (stereo in doubt; 51) | 20 µmol/kg
25 | CNC1CC(c2ccc(Cl)c(Cl)c2)c2ccc(O)cc21 (stereo in doubt; 54) | > 128 µmol/kg
26 | CN(C)C1CC(c2ccc(F)cc2)c2ccc(C(F)(F)F)cc21 (stereo in doubt; 57) | 123 µmol/kg
27 | CN(C)C1CC(c2ccccc2)c2ccccc21 (stereo in doubt; 59) | > 36 µmol/kg
28 | CNC1CC(c2ccc(F)cc2)c2ccccc21 (stereo in doubt; 60) | 72 µmol/kg
29 | CN(C)C1CC(c2ccc(F)cc2)c2ccccc21 (stereo in doubt; 61) | 25 µmol/kg
30 | CN(C)C1CC(c2ccc(Cl)cc2)c2ccccc21 (stereo in doubt; 63) | 14 µmol/kg
31 | CNC1CC(c2ccc(Br)cc2)c2ccccc21 (stereo in doubt; 64) | 6.6 µmol/kg
32 | CN(C)C1CC(c2ccc(Br)cc2)c2ccccc21 (stereo in doubt; 65) | 12 µmol/kg
33 | CNC1CC(c2cccc(Cl)c2)c2ccccc21 (stereo in doubt; 66) | 124 µmol/kg
34 | CN(C)C1CC(c2cccc(Cl)c2)c2ccccc21 (stereo in doubt; 67) | 78 µmol/kg
35 | CNC1CC(c2ccc(F)c(F)c2)c2ccccc21 (stereo in doubt; 68) | 63 µmol/kg
36 | CNC1CC(c2ccc(F)c(Cl)c2)c2ccccc21 (stereo in doubt; 70) | 30 µmol/kg
37 | CN(C)C1CC(c2ccc(F)c(Cl)c2)c2ccccc21 (stereo in doubt; 71) | 51 µmol/kg
38 | CNC1CC(c2ccc(Cl)cc2Cl)c2ccccc21 (stereo in doubt; 74) | 71 µmol/kg
39 | CN(C)C1CC(c2ccc(Cl)cc2Cl)c2ccccc21 (stereo in doubt; 75) | 19 µmol/kg
